# Compound activity (PubChem)
# IMP-1 inhibitor: blocks Pseudomonas aeruginosa IMP-1 metallo-beta-lactamase; purified IMP-1, nitrocefin hydrolysis, epi-absorbance fluorescence; inhibition, % at 5.6 µM; hit rate 0.45% among 290,000;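 active means inhibition above the mean plus 3 SD of all compounds in the same screening run, cut at about 4.5% in these data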
#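 System: purified IMP-1; amount: IMP-1 0.2 nM before substrate addition; compound: single dose, 5.6 µM; times: 25 °C, 15 min preincubation, 25 min reaction; signal: Epi-absorbance via hydrolysed-nitrocefin quenching of white-plate fluorescence, 480/530 nm, EDTA stop; benchmarks: DMSO with and without IMP-1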
# HTR2A ag: mouse HTR2A agonism via beta-arrestin recruitment | hit rate 0.66% among 360,000 | activation, % at 7.6 µM | CHO-K1 mHTR2A beta-arrestin complementation, luminescence; percent of 30 µM serotonin response;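 active means activation above a run cutoff, the mean activation of all tested compounds plus 3 SD, cut at about 14% in these data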
# dFosB activator: activators of mouse delta FosB homodimer; activation, % at 25 µM; purified delta FosB, TAMRA-CDK5 oligo fluorescence polarization; percent of positive-control signal above neutral wells; hit rate 0.99% among 340,000;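 active means mean activation above about 17%, with every replicate also reaching it, limit read from the data, passing the limit was not always enough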
# VIM-2 inhibitor: inhibitors of Pseudomonas aeruginosa VIM-2 metallo-beta-lactamase; purified VIM-2, nitrocefin hydrolysis, epi-absorbance fluorescence; inhibition, % at 5.6 µM; hit rate 0.89% among 290,000; AID 1527;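 active means inhibition above the mean of all tested compounds plus 3 SD, cutoff set per screening run, cut at about 7.5% in these data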;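 further: red hydrolysis product quenches plate fluorescence so inhibitors raise well fluorescence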
# OPRM1 ag: OPRM1 agonism in mouse HTR2A counterscreen; activation, % at 9.3 µM; shares compounds with HTR2A ag; hit rate 5.3% among 2,300; U2OS OPRM1 beta-arrestin PathHunter, luminescence; DMSO 0%, DAMGO 9.3 µM 100%;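 active means mean activation above the mean of DMSO-only wells plus 3 SD, cut at about 0.5% in these data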
# Target sequence (P35372 whole entry, looked up): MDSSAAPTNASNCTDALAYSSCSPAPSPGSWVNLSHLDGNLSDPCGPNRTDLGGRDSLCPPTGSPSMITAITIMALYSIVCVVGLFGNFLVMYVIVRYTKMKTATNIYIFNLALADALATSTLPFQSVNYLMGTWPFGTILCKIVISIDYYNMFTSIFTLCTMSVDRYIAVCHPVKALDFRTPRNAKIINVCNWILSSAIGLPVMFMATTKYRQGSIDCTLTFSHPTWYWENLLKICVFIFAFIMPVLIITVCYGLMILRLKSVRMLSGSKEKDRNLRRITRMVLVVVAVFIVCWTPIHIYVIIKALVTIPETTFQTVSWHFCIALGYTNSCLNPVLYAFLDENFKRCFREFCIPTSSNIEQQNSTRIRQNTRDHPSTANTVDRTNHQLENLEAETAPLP
# m5-HT2A ag conf: confirmation of mouse HTR2A serotonin receptor agonists; shares compounds with HTR2A ag; CHO-K1 PathHunter beta-arrestin recruitment, luminescence; DMSO 0%, 30 µM serotonin 100%; activation, % at 7.6 µM; hit rate 19% among 2,300; AID 624381;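 active means mean activation across triplicates above the hit threshold derived in the original primary screen, cut at about 15% in these data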
# Hits are given with their value; n = inactive; x = no result given. A selection: hits, their analogues and other compounds. The true share with any hit is near 2.5%.
SMILES,IMP-1 inhibitor,HTR2A ag,dFosB activator,VIM-2 inhibitor,OPRM1 ag,m5-HT2A ag conf
CC(=O)Oc1ccc(C(=O)Nc2cccc(C(=O)NC(C)(C)C)c2)cc1,n,n,n,n,x,x
Cn1c2c(c3ccccc31)CCN(CCCCN1CCN(c3ccccc3)CC1)C2=O,x,21.0,n,x,n,39.8
COc1ccc(S(=O)(=O)Nc2cccc3c2O[C@H](CN(C)C(=O)NC2CCCCC2)[C@@H](C)CN([C@H](C)CO)C3=O)cc1,x,n,n,x,x,x
Clc1ccc2c(NCc3ccccn3)ccnc2c1,n,n,n,n,x,x
Cc1ccc(CN2CC(N3CCN(Cc4cccc(C)c4)CC3)CS2(=O)=O)cc1 (stereo not drawn),x,30.8,x,x,n,n
O=C(CN1CCN(c2ccccn2)CC1)Nc1ccccc1,n,n,n,n,x,x
O=C(O)c1cc(-c2cccnc2)nc2ccc(Br)cc12,n,n,n,n,x,x
CC(CCc1ccccc1)NC(=O)CNC(=O)N1CC(=O)Nc2ccccc21 (stereo not drawn),n,15,n,n,n,n
CCOc1ccc(/C=C2\SC(=S)NC2=O)cc1OC,n,n,n,n,x,x
COc1ccc(Cc2c(-c3ccccc3)nc3c(C)cc(Br)cn23)c(C)c1,x,n,x,x,x,x
Nc1ccc2cccc(O)c2c1,x,n,n,x,x,x
O=C(COC(=O)C1CC(O)CN1S(=O)(=O)c1ccc(Cl)cc1)c1ccccc1 (stereo not drawn),n,n,n,n,x,x
CC(Nc1ccnc2cc(Cl)ccc12)c1ccc(S(N)(=O)=O)cc1 (stereo not drawn),n,n,n,n,x,x
CCCN1C[C@H](CSC)C[C@@H]2c3cccc4[nH]cc(c34)C[C@H]21,n,113,n,n,n,160
CC(C)Oc1ccc(S(=O)(=O)N2CCOCC2)cc1NC(=O)CC1OC(=O)c2ccccc21 (stereo not drawn),x,16.5,n,x,n,n
CCOC(=O)C1=CN(Cc2ccco2)S(=O)(=O)NC1CC (stereo not drawn),x,n,n,x,x,x
COc1cccc(CN2CCN(Cc3cc(OC)c(OC)c(OC)c3)CC2)c1OC,n,n,n,n,x,x
COc1cnc(-c2ccccn2)nc1Oc1ccc(Cl)cc1,n,n,n,n,x,x
Cc1ccc(-c2csc(NC(=O)C3=NN(c4ccccc4)C(=O)CC3)n2)cc1,n,18,n,n,n,n
COc1ccc(CC(=O)Nc2cc(C)on2)cc1OC,n,15,n,n,n,n
COc1ccccc1C(=O)COC(=O)c1ccc(Cl)nc1,x,n,n,x,x,x
CC1CCCN1c1ccnc2cc(Cl)ccc12 (stereo not drawn),x,n,x,x,x,x
COc1ccc(NC(=O)CN(c2ccc(C(C)C)cc2)S(=O)(=O)c2c(C)noc2C)cc1OC,n,14.8,n,n,n,n
Cn1c(Cc2cccs2)nnc1SCC(=O)Nc1ccc(F)cc1F,x,15,n,x,n,n
CCOC(=O)N(C)C[C@@H]1OCc2cnnn2CCCC(=O)N([C@H](C)CO)C[C@@H]1C,x,n,x,x,x,x
SMILES,IMP-1 inhibitor,HTR2A ag,dFosB activator,VIM-2 inhibitor,OPRM1 ag,m5-HT2A ag conf
CC(=O)Nc1ccc(C(=O)N/C(=C/c2ccccc2)C(=O)Nc2cccc(C(=O)O)c2)cc1,n,n,n,n,x,x
Cc1ccc(S(=O)(=O)N/N=C/c2c(F)cccc2Cl)cc1,n,15,n,n,n,n
C=C(C)Cn1c2ccc(NC(=O)NCc3ccccc3)cc2c(=O)n1C,x,n,x,x,x,x
O=C(NC1CCCCC1)C(C1CC1)n1c(=O)c(-c2ccco2)nc2ccccc21 (stereo not drawn),x,16,x,x,n,n
CCOC(=O)C1=NOC2COC3(CCN(c4ncccn4)CC3)OCC12 (stereo not drawn),n,15,n,n,0.6,n
CCOc1ccc(-n2c(=S)sc3c(=O)[nH]c(SCC(=O)C(C)(C)C)nc32)cc1,n,17.0,n,n,n,n
O=C(O)C(Cc1ccccc1)N=C(NS(=O)(=O)c1ccccc1)c1ccccc1 (stereo not drawn),x,n,n,x,x,x
COc1ccc(CCNC(=O)C(=O)NCC2CCCN2S(=O)(=O)c2ccccc2)cc1 (stereo not drawn),x,16,n,x,n,n
O=C(COc1ccccc1)Nc1nnc(-c2ccc(F)cc2)o1,n,16.8,n,n,n,n
CN(C)CCCn1c(NC(=O)C2CCCCC2)nc2ccccc21,n,20.2,n,n,n,n
CCOC(=O)[C@H]1[C@H]2COc3ccc(C)cc3[C@@H]2N2C(=O)CN(Cc3ccco3)C(=O)[C@@]12C,x,15,n,x,n,n
Cc1cccc(C(=O)OCC(=O)NC(=O)NC2CCCCC2)c1,x,n,x,x,x,x
O=C1N/C(=N/O)S/C1=C\c1ccccc1-n1cccn1,n,16.2,n,n,n,n
c1ccc2c(c1)CC1(CCCC1)N=C2N1CCOCC1,n,n,n,n,x,x
Cc1ccc(C(=O)NNC(=O)Cn2ccc(C(F)(F)F)n2)o1,x,16,n,x,n,n
Cc1cccc(N2CCN(c3ccc(N4C(=O)CCCC4=O)cc3[N+](=O)[O-])CC2C)c1 (stereo not drawn),n,15,n,n,n,n
COc1ccc(-n2c(SCC(=O)NC3CC3)nc3ccccc3c2=O)cc1OC,x,n,n,x,x,x
Cc1ccc(Nc2ccc([N+](=O)[O-])nc2[N+](=O)[O-])cc1,n,14.9,n,n,n,n
O=C(Cc1ccc(S(=O)(=O)N2CCOCC2)s1)Nc1cc(Cl)ccc1Cl,x,n,n,x,x,x
CCOC(=O)c1[nH]c2ccccc2c1NC(=O)Nc1ccc(OC)cc1,n,25,n,n,n,n
Cc1cc(C)c(O)c(-c2n[nH]c3c2C(c2cccc(O)c2)N(Cc2ccco2)C3=O)c1 (stereo not drawn),n,99,n,n,n,57
NC(=O)c1ccc(NC(=O)Cc2ccc(S(=O)(=O)N3CCCCC3)cc2)cc1,x,n,n,x,x,x
O=C1OC(N2CCN(c3ccccn3)CC2)c2ccccc21 (stereo not drawn),n,15,n,n,n,23
O=C(Nc1ccc(C(=O)O)cc1)/C(=C\c1ccccc1)NC(=O)c1ccccc1,n,18,n,n,n,n
Oc1ccc(C(c2nnnn2CCc2ccccc2)N2CCN(c3nc4ccccc4s3)CC2)cc1 (stereo not drawn),n,22,n,n,n,n
SMILES,IMP-1 inhibitor,HTR2A ag,dFosB activator,VIM-2 inhibitor,OPRM1 ag,m5-HT2A ag conf
CCOC(=O)C1(C)Oc2ccccc2C(C(=O)OC)=C1C(=O)OC (stereo not drawn),x,20,n,x,n,n
CCOc1ccc(-c2c(C(=O)N/N=C/c3ccsc3)nnn2-c2nonc2N)cc1,n,n,n,n,x,x
CCN(Cc1ccccc1)C(=O)c1cc2c(=O)oc3ccc(C)cc3c2s1,n,n,n,n,x,x
O=S(=O)(NC1=NCCCCC1)c1ccc2ccccc2c1,n,n,n,n,x,x
CC(=O)c1cccc(NS(=O)(=O)c2ccc(N/C=C/C(=O)c3ccc(F)cc3)cc2)c1,n,n,n,n,x,x
CC(=O)/C(C(=N)N1CCN(c2cccc(Cl)c2)CC1)=C(\C)O,n,18,n,n,n,n
